Measurements: ChEMBL document CHEMBL1154198, “Chemical genetics of Plasmodium falciparum” (Nature, 2010)

Key:
Plasmodium falciparum [1] = assay: ST_JUDE: Plasmodium falciparum 3D7 EC50 (uM) as measured by SYBR green dye; type: functional, organism-based
Plasmodium falciparum [2] = assay: ST_JUDE: Plasmodium falciparum K1 EC50 (uM) as measured by SYBR green dye; type: functional, organism-based
Plasmodium falciparum [3] = assay: ST_JUDE: Cytotoxicity against Plasmodium falciparum 3D7; type: functional, organism-based
How it was run: (§1)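 Asexual P. falciparum grown in human erythrocytes, exposed to compounds for 72 h, and growth read as the DNA quantity in treated versus control cultures. Dose-response run at 12 concentrations from 10 μM to 5 nM.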

Plasmodium falciparum [4] = assay: ST_JUDE: Cytotoxicity against Plasmodium falciparum K1; type: functional, organism-based; how it was run: as §1
Plasmodium falciparum [5] = assay: ST_JUDE: Cytotoxicity against Plasmodium falciparum V1/S; type: functional, organism-based
Toxoplasma gondii = assay: ST_JUDE: Growth inhibition of to Toxoplasma gondii, in human U-2OS cells, as measured by luciferase.; type: functional, organism-based; conditions: RH, U2OS
How it was run: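 T. gondii parasites engineered to express luciferase; drug sensitivity read by luminescence.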

Trypanosoma brucei = assay: ST_JUDE: Cytotoxicity using luciferase to measure ATP as an indicator of the viability of Trypanosoma brucei; type: functional, organism-based
Leishmania major = assay: ST_JUDE: Cytotoxicity using Alamar Blue to measure viability of Leishmania major; type: functional, organism-based
How it was run: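 L. major promastigotes; drug susceptibility read with Alamar Blue.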

[6] = ST_JUDE: Cytotoxicity using luciferase to measure ATP as an indicator of the viability of human foreskin fibroblast cells (BJ); type: toxicity, cell-based
[7] = ST_JUDE: Cytotoxicity using luciferase to measure ATP as an indicator of the viability of human epithelial hepatocellular carcinoma cells (HepG2); type: toxicity, cell-based
[8] = ST_JUDE: Cytotoxicity using luciferase to measure ATP as an indicator of the viability of human epithelial embryonic kidney cells (HEK293); type: toxicity, cell-based
[9] = ST_JUDE: Cytotoxicity using luciferase to measure ATP as an indicator of the viability of human Burkitt''s lymphoma lymphoblast cells (Raji); type: toxicity, cell-based
Plasmodium falciparum [10] = assay: ST_JUDE: Cytotoxicity against Plasmodium falciparum Dd2; type: functional, organism-based
Plasmodium falciparum [11] = assay: ST_JUDE: Cytotoxicity against Plasmodium falciparum W2; type: functional, organism-based
Plasmodium falciparum [12] = assay: ST_JUDE: Cytotoxicity against Plasmodium falciparum SB-A6; type: functional, organism-based
Plasmodium falciparum [13] = assay: ST_JUDE: Cytotoxicity against Plasmodium falciparum D10 transfected with yeast DHOD; type: functional, organism-based

Structure (SMILES)	EC50 (Plasmodium falciparum [1]) [µM]	EC50 (Plasmodium falciparum [2]) [µM]	EC50 (Plasmodium falciparum [3]) [µM]	EC50 (Plasmodium falciparum [4]) [µM]	EC50 (Plasmodium falciparum [5]) [µM]	EC50 (Toxoplasma gondii) [µM]	EC50 (Trypanosoma brucei) [µM]	EC50 (Leishmania major) [µM]	EC50 [6] [µM]	EC50 [7] [µM]	EC50 [8] [µM]	EC50 [9] [µM]	EC50 (Plasmodium falciparum [10]) [µM]	EC50 (Plasmodium falciparum [11]) [µM]	EC50 (Plasmodium falciparum [12]) [µM]	EC50 (Plasmodium falciparum [13]) [µM]
COc1ccc(C2CC(=O)C3=C(C2)NC(=O)CC3c2ccc(C(F)(F)F)cc2)cc1OC (stereo not drawn)	0.599	0.872	2.15	1.59	1.19	> 26	> 45.5	> 20.3	> 47.5	> 47.5	> 47.5	> 47.5	0.894	0.417	1.09	1.11
CCN(CC)CCn1c(=N)n(CC(O)c2ccc(Cl)c(Cl)c2)c2ccccc21 (stereo not drawn)	0.907	0.761	0.804	1.03	1.11	9.01	4.96	> 18.4	> 43.1	7.18	30.7	> 43.1	0.48	0.722	1.07	0.842
CC(C)c1ccc(NC(=O)/C=C/c2ccccc2Cl)cc1	1.1	0.942	> 10.5	> 10.5	> 10.5	> 22.3	23.1	> 17.4	> 40.7	> 40.7	> 40.7	> 40.7	1.61	0.416	> 10.5	> 10.5
CCOC(=O)C1(Cc2cccc(F)c2)CCN(Cc2ccccc2O)CC1	0.347	0.284	1.2	0.402	1.27	> 28.8	25.3	> 22.5	> 52.6	> 52.6	> 52.6	> 52.6	0.679	1.01	1.2	1.42
CCOC(=O)C1(Cc2ccccc2)CCN(Cc2cccc(OC)c2O)CC1	2.29	1.05	1.49	0.645	0.908	> 20.3	30.9	> 15.8	> 37	> 37	> 37	> 37	1.76	1.43	3	2.55
CN(C(=O)c1cc2c(s1)-c1ccccc1S(=O)(=O)C2)c1cccc(C(F)(F)F)c1	0.744	1.25	0.35	0.356	0.684	> 22.4	18.1	> 17.5	> 40.8	> 40.8	> 40.8	> 40.8	0.335	0.116	0.414	0.431
Oc1ccc(Br)cc1CN1CCN(Cc2ccccc2)CC1	0.867	0.419	1.23	0.401	0.582	> 14.9	> 26	> 11.6	> 27.1	> 27.1	> 27.1	> 27.1	0.776	0.848	2.05	1.75
Cc1cc(C)nc(/N=C(\N)Nc2ccccc2O)n1	0.594	0.497	1.43	0.56	0.979	> 18.7	> 32.8	> 14.6	> 34.2	> 34.2	> 34.2	> 34.2	0.908	5.71	2.18	2.88
